Measured values gathered from unrelated publications.
Lines come from different studies, so protocols differ.
Target: Serine/threonine-protein kinase MARK1 (MARK1, Homo sapiens, UniProt Q9P0L2)

SMILES | read-out | action | method | tested at | endpoint | result
CCCCC(=O)Nc1ccc(-c2ccc3ncn(CCC)c(=O)c3c2)cn1 | binding | – | competition with immobilised ligand | 0.5 µM | remaining binding | 81%
C[C@H]1CC[C@H](n2c3cnccc3c3cnc(Nc4ccc5c(n4)CCN(C(=O)CO)C5)nc32)CC1 | cell-free assay | – | – | 1 µM | remaining signal | 66%
CC#CC(=O)N1CCC[C@H]1c1nc(-c2ccc(C(=O)Nc3ccccn3)cc2)c2c(N)nccn12 | enzyme activity | inhibitor | – | 1 µM | inhibition | 10%
C#Cc1cc(-c2cc(Nc3nc(N[C@@H](C)c4ccc(F)cn4)ncc3Cl)n[nH]2)ccc1C=O | enzyme activity | inhibitor | – | 0.2 µM | inhibition | 8.26%
C1=C/COCc2cc(ccc2OCCN2CCCC2)Nc2nccc(n2)-c2cccc(c2)COC/1 | binding | – | – | 0.1 µM | remaining binding | 100%
COc1ccc2oc(-c3ccc4nc(N)oc4c3)c/c(=N\c3ccccc3NC(=O)CCN)c2c1 | binding | – | – | 1 µM | remaining binding | 103%
Cc1ccc(NC(=O)c2ccnc(C(F)(F)F)c2)cc1-c1cc(OCCO)nc(N2CCOCC2)c1 | binding | – | – | 1 µM | remaining binding | 100%
CO[C@@H]1[C@H](N(C)C(=O)c2ccccc2)C[C@H]2O[C@]1(C)n1c3ccccc3c3c4c(c5c6ccccc6n2c5c31)C(=O)NC4 | enzyme activity | inhibitor | – | 1 µM | inhibition | 96%
